Reference: ChEMBL document CHEMBL4425125, “Development of a Dual-Acting Antibacterial Agent (TNP-2092) for the Treatment of Persistent Bacterial Infections” (J Med Chem, 2016)
In brackets after ≈: the same amount, converted by molar mass.

Assays:
Staphylococcus aureus [1] = assay: Antimicrobial activity against Staphylococcus aureus isogenic forms expressing gyrA S84L mutant; type: functional
Staphylococcus aureus [2] = assay: Antimicrobial activity against wild type Staphylococcus aureus; type: functional
[3] = molecular target: DNA gyrase (Staphylococcus aureus) (UniProt P0A0K8+P20831)
Staphylococcus aureus [4] = assay: Antimicrobial activity against Staphylococcus aureus isogenic forms expressing rpoB H481Y mutant; type: functional
[5] = molecular target: Topoisomerase IV (Staphylococcus aureus) (UniProt P0C1U9+P0C1S7)
Staphylococcus aureus [6] = assay: Antimicrobial activity against Staphylococcus aureus isogenic forms expressing rpoB H481Y/gyrA S84L/parC S80F mutant; type: functional
Summary of the method: (§1)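 MIC (μg/mL) on otherwise isogenic derivatives of S. aureus ATCC 29213 that carry the rifamycin-resistance allele rpoB H481Y and/or the quinolone-resistance alleles parC S80F and gyrA S84L. The wild-type parent is the reference strain. MICs were determined both by agar dilution and by broth dilution, tested side by side on the same panel.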

[7] = molecular target: DNA topoisomerase 2-alpha (Homo sapiens) (UniProt P11388)
Staphylococcus aureus [8] = assay: Antimicrobial activity against Staphylococcus aureus isogenic forms expressing rpoB H481Y and parC S80F mutant; type: functional; summary of the method: as §1
Staphylococcus aureus [9] = assay: Antimicrobial activity against Staphylococcus aureus isogenic forms expressing gyrA S84L and parC S80F mutant; type: functional; summary of the method: as §1
Staphylococcus aureus [10] = tested on: Staphylococcus aureus
Staphylococcus aureus [11] = assay: Antimicrobial activity against Staphylococcus aureus isogenic forms expressing parC S80F mutant; type: functional; summary of the method: as §1
Staphylococcus aureus [12] = assay: Antimicrobial activity against Staphylococcus aureus isogenic forms expressing rpoB H481Y and gyrA S84L mutant; type: functional
Staphylococcus aureus [13] = assay: Bactericidal activity against methicillin-resistant Staphylococcus aureus 67-0; type: functional
Staphylococcus aureus [14] = assay: Antimicrobial activity against methicillin-resistant Staphylococcus aureus 67-0; type: functional

Row | Structure (SMILES) | MIC (Staphylococcus aureus [1]) [µg/mL] | MIC (Staphylococcus aureus [2]) [µg/mL] | CC50 [3] [nM] | MIC (Staphylococcus aureus [4]) [µg/mL] | CC50 [5] [nM] | MIC (Staphylococcus aureus [6]) [µg/mL] | CC50 [7] [nM] | MIC (Staphylococcus aureus [8]) [µg/mL] | MIC (Staphylococcus aureus [9]) [µg/mL] | CC50 (Staphylococcus aureus [10]) [nM] | MIC (Staphylococcus aureus [11]) [µg/mL] | MIC (Staphylococcus aureus [12]) [µg/mL] | MBC (Staphylococcus aureus [13]) [µg/mL] | MIC (Staphylococcus aureus [14]) [µg/mL]
1 | COc1c(N2CCNC(C)C2)c(F)cc2c(=O)c(C(=O)O)cn(C3CC3)c12 (configuration not stated) [GATIFLOXACIN] | 0.12 (≈ 0.32 µM) | 0.06 (≈ 0.16 µM) | 700 | 0.06 (≈ 0.16 µM) | 200 | 8 (≈ 21.3 µM) | > 150000 | 0.25 (≈ 0.666 µM) | 8 (≈ 21.3 µM) | 13000 | 0.25 (≈ 0.666 µM) | 0.12 (≈ 0.32 µM) |  | 
2 | C[C@H]1COc2c(N3CCN(C)CC3)c(F)cc3c(=O)c(C(=O)O)cn1c23.C[C@H]1COc2c(N3CCN(C)CC3)c(F)cc3c(=O)c(C(=O)O)cn1c23.O [LEVOFLOXACIN] | 0.25 | 0.25 |  | 0.25 |  | 8 |  | 1 | 8 |  | 1 | 0.25 | 2 | 2
